Results gathered from unrelated publications.
Each line is one published result; the experiments were not run side by side.
Target: Non-receptor tyrosine-protein kinase TNK1 (TNK1, Homo sapiens, UniProt Q13470)
Residues used in one study (Q13470 1-666): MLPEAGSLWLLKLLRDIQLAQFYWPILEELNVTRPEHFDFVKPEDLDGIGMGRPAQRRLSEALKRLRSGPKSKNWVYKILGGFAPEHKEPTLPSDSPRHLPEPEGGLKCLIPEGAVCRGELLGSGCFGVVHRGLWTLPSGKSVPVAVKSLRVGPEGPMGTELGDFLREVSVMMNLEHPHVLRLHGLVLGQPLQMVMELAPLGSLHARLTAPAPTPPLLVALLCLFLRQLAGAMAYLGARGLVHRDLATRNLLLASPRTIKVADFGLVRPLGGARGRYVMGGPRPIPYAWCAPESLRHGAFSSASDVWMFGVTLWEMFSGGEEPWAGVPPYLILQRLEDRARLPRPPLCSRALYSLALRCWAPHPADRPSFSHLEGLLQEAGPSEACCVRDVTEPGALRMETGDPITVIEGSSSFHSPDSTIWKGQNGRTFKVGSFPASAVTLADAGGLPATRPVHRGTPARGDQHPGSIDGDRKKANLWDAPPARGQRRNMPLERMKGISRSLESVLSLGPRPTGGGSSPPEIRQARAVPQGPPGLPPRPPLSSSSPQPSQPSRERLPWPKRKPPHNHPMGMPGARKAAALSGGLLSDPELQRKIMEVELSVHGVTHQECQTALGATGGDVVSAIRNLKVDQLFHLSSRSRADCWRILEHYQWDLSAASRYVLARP

Compound	assay	conditions	remaining binding [%]
CN(CCCC(F)(F)F)c1nccc(-c2cnn3ncccc23)n1	binding	1 µM	83
O=C(NCCCN1CCOCC1)c1ccc(Nc2ncc(Cl)c(-c3ccc(Cl)s3)n2)cc1	binding, competition with immobilised ligand	1 µM	36
Nc1ncc2c(n1)-c1c([nH]c3ccc(C#CC4CC4)cc13)CCCC2	binding, competition with immobilised ligand	1 µM	100
CN(C)c1ncc(F)c(-c2cnn3ncccc23)n1	binding	1 µM	100
O=C(Nc1ccc(Oc2ccc(F)cc2)cc1)N1CCc2ncccc2[C@H]1c1ccc(F)cc1	cell-free assay, competition with immobilised ligand	1 µM	96
C=CC(=O)N1CCC(C(=O)NCC(=O)N2CCN(c3nc(-c4cnc(N)nc4C(F)F)nc(N4CCOCC4)n3)CC2)CC1	binding, competition with immobilised ligand	1 µM	83
Cc1cnn2ncc(-c3ccnc(N(C)C)n3)c2c1	binding	1 µM	98
Cc1c(C(=O)O)cc(-c2ccc(C3CCNCC3)cc2)c2ccc(-c3ccc(C(F)(F)F)cc3)cc12	binding, competition with immobilised ligand	1 µM	100
O=C(NCCCN1CCOCC1)c1ccc(Nc2nccc(-c3cc4ccccc4s3)n2)cc1	binding, competition with immobilised ligand	1 µM	41
c1cncc(-c2cccc(Nc3nccc(NC4CCCCC4)n3)c2)c1	binding, competition with immobilised ligand	10 µM	40
N[C@H]1CCN(c2nccc(-c3cnn4ncccc34)n2)C1	binding	1 µM	0
O=C(Nc1c[nH]nc1C(=O)NC1CCNCC1)c1cc(F)cc(F)c1	binding, competition with immobilised ligand	1 µM	38
CC(C)CC(=O)N1CCc2nc(-c3ccc(Br)cc3)nc(N(C)Cc3ccccc3)c2C1	cell-free assay, competition with immobilised ligand	0.1 µM	100
C[C@@H]1CCN(c2nccc(-c3cnn4ncccc34)n2)C1	binding	1 µM	100
CC1=C(C#N)C(c2ccc3c(c2)c(NC(=O)c2ccccc2C)nn3C)C(C#N)=C(C)N1	cell-free assay, competition with immobilised ligand	1 µM	76
O=C(c1ccc(Nc2ncc(Cl)c(-c3ccc(Cl)s3)n2)cc1)N1CCC(N2CCCC2)CC1	binding, competition with immobilised ligand	1 µM	13
Cc1c[nH]c2nccc(Oc3c(F)cc(Nc4cc(Cl)nc(N)n4)cc3F)c12	cell-free assay, competition with immobilised ligand	0.1 µM	100
CNC(=O)[C@@H]1CC[C@@H](n2c(-c3ccc4cnccc4c3)nc3ccc(C(=O)NCc4cccc(C(N)=O)c4)cc32)C1	binding, competition with immobilised ligand	1 µM	97
O=C(Nc1cccnn1)N1CCC(=Cc2cccc(Oc3ccc(C(F)(F)F)cn3)c2)CC1	cell-free assay, competition with immobilised ligand	1 µM	98
COc1ncc2cc3ccccc3nc2c1C#N	cell-free assay, competition with immobilised ligand	5 µM	100
c1cnn2ncc(-c3ccnc(N4CCC45COC5)n3)c2c1	binding	1 µM	100
CNC(=O)c1ccc(Nc2ncc(C(F)(F)F)c(NCc3nccnc3N(C)S(C)(=O)=O)n2)cc1	cell-free assay, competition with immobilised ligand	0.1 µM	100
